This note sets out measurements from ChEMBL document CHEMBL3612021, “Structure-kinetics relationships of Capadenoson derivatives as adenosine A1 receptor agonists” (Eur J Med Chem, 2015).

Molecules are shown by their SMILES.

The target in assay [1] is T1, Adenosine receptor A1 (Homo sapiens) (UniProt P30542).
T1 sequence (whole entry): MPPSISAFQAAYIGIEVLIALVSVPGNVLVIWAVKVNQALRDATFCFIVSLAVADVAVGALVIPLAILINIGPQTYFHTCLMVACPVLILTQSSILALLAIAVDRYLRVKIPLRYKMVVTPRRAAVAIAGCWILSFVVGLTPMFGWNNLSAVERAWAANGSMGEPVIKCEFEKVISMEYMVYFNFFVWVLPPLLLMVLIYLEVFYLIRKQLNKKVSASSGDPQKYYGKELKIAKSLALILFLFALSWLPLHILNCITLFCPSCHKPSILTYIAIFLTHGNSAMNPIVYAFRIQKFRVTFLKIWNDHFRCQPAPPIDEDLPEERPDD
In words: Displacement of [3H]DPCPX from human adenosine A1 receptor expressed in CHO cell membranes assessed as kinetic rate index by measuring ratio of binding at earlier and later time points by competition association assay. The procedure, abridged:
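Dual-point competition association assay with [3H]DPCPX on CHO membranes stably expressing hA1. Specific binding is read at two time points in the presence of the test ligand. KRI is the ratio of binding at the earlier to the later time point (n = 2; both values reported).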

Assay [2] concerns the target T1, Adenosine receptor A1 (Homo sapiens). In words: Displacement of [3H]DPCPX from human adenosine A1 receptor expressed in CHO cell membranes assessed as association rate constant by competition association assay. Summed up: (§1)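 Competition association assay on CHO cell membranes stably expressing hA1, with [3H]DPCPX as tracer. kon and koff come from these association curves (n ≥ 3, ± SEM). Residence time is shown alongside koff and corresponds to 1/koff in minutes.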
In general terms: In a radioligand displacement assay an active substance lowers the binding of a labelled ligand.

Assay [3] has the same target. In words: Displacement of [3H]DPCPX from human adenosine A1 receptor expressed in CHO cell membranes at 1 uM by competition association assay.
Assay [4] has the same target. In words: Displacement of [3H]DPCPX from human adenosine A1 receptor expressed in CHO cell membranes assessed as residence time by competition association assay. Summed up: as §1
For assay [5] the target is unchanged. Description: Displacement of [3H]DPCPX from human adenosine A1 receptor expressed in CHO cell membranes assessed as dissociation rate constant by competition association assay. Summed up:
as §1

Regarding `COc1ccc(-c2nc(CSc3nc(N)c(C#N)c(-c4ccc(OC)cc4)c3C#N)cs2)cc1`, the Ratio in assay [1] turned out to be 1.22. Regarding `N#Cc1c(N)nc(SCc2csc(-c3ccc(Cl)cc3)n2)c(C#N)c1-c1ccc(O)cc1`, the K was 4.3 ×10⁶ /M/min in assay [2] and 0.028 min⁻¹ in assay [5]. Besides, the inhibition in assay [3] is > 80%. In assay [4], the TIME came to 0.595 h. Further, the Ratio in assay [1] is 2.07.

`COc1ccc(-c2c(C#N)c(N)nc(SCc3csc(-c4ccc(Br)cn4)n3)c2C#N)cc1`: the values for the K in assay [2] and in assay [5] were 1.4 ×10⁶ /M/min and 0.03 min⁻¹, respectively. For the same molecule, in assay [3], the inhibition was > 80%. The TIME in assay [4] is 0.555 h. The Ratio in assay [1] came out at 1.71.

Take `COc1ccc(-c2c(C#N)c(N)nc(SCc3csc(-c4ccc(F)cc4)n3)c2C#N)cc1`: the K in assay [2] came to 4.6 ×10⁶ /M/min; in assay [5], 0.033 min⁻¹. Also, the TIME in assay [4] was 0.505 h. Moreover, in assay [1], the Ratio came out at 1.56. As to `N#Cc1c(NCCc2ccccc2)nc(SCc2csc(-c3ccc(Cl)cc3)n2)nc1-c1ccc2c(c1)OCO2`, in assay [3], the inhibition was < 80%. The same measure, in the same setting: the figure for `N#Cc1c(N)nc(SCc2csc(-c3ccc(C(F)(F)F)cc3)n2)nc1-c1ccc2c(c1)OCO2` is > 80%; for `N#Cc1c(NC2CCCCC2)nc(SCc2csc(-c3ccc(Cl)cc3)n2)nc1-c1ccc2c(c1)OCO2` it is < 80%; for `N#Cc1c(N)nc(SCc2nc(-c3ccc(Cl)cc3)sc2Br)c(C#N)c1-c1ccc2c(c1)OCO2` it is > 80%. `COc1ccc(-c2nc(SCc3coc(-c4cccc(F)c4)n3)nc(N)c2C#N)cc1`: the inhibition in assay [3] is < 80%. Take `N#Cc1c(N)nc(SCc2csc(-c3cccc(F)c3)n2)nc1-c1ccc2c(c1)OCO2`: the inhibition in assay [3] is > 80%. The same measure, in the same setting: as for `CCOc1ccc(-c2nc(SCc3csc(-c4ccc(Cl)cc4)n3)nc(N)c2C#N)cc1`, the figure is < 80%. As to `N#Cc1c(N)nc(SCc2nc(-c3ccc(Cl)cc3)sc2Cl)c(C#N)c1-c1ccc2c(c1)OCO2`, in assay [3], the inhibition is > 80%. In the case of `N#Cc1c(N)nc(SCc2csc(-c3ccc(Cl)cc3)n2)nc1-c1ccc(OCCO)cc1`, in assay [3], the inhibition was > 80%. For the molecule `COc1ccc(-c2c(C#N)c(N)nc(SCc3csc(-c4ccccc4F)n3)c2C#N)cc1`, the inhibition in assay [3] was > 80%. Still for that read-out and setting: as for `N#Cc1c(N)nc(SCc2csc(-c3cccc(Cl)c3)n2)nc1-c1ccc2c(c1)OCO2`, the figure is > 80%.

On to `N#Cc1c(-c2ccc3c(c2)OCO3)cc(SCc2csc(-c3ccc(Cl)cc3)n2)nc1NC1CC1`, for which, in assay [3], the inhibition was > 80%. With `N#Cc1c(N)nc(SCc2csc(-c3ccc(I)cc3)n2)nc1-c1ccc2c(c1)OCO2`, the inhibition in assay [3] is > 80%. For `N#Cc1c(N)nc(SCc2ccccc2[N+](=O)[O-])nc1-c1ccc2c(c1)OCO2`, the inhibition in assay [3] is > 80%. Regarding `COc1ccc(-c2c(C#N)c(N)nc(SCc3coc(-c4ccc(F)cc4)n3)c2C#N)cc1`, the inhibition in assay [3] was > 80%. On the same count and under the same terms, the figure for `N#Cc1c(NCC(c2ccccc2)c2ccccc2)nc(SCc2csc(-c3ccc(Cl)cc3)n2)nc1-c1ccc2c(c1)OCO2` is < 80%; for `N#Cc1c(N)nc(SCc2csc(-c3ccc(Cl)cc3)n2)nc1-c1ccccc1` it is > 80%; for `CN(C)c1ccc(-c2nc(SCc3csc(-c4ccc(Cl)cc4)n3)nc(N)c2C#N)cc1` it is > 80%. Consider `COc1ccc(-c2c(C#N)c(N)nc(SCc3csc(-c4cccc(Cl)c4)n3)c2C#N)cc1`, for which the K in assay [2] came to 7.7 ×10⁵ /M/min; in assay [5], 0.025 min⁻¹. Further, the inhibition in assay [3] was > 80%. Further, the TIME in assay [4] was 0.667 h. In assay [1], the Ratio turned out to be 1.6. As for `N#Cc1c(N)nc(SCc2csc(-c3ccc(Cl)c(Cl)c3)n2)c(C#N)c1-c1ccc(O)cc1`, the inhibition in assay [3] was > 80%. In the case of `N#Cc1c(N)nc(SCc2coc(-c3ccc(Cl)cc3)n2)nc1-c1ccc2c(c1)OCO2`, the inhibition in assay [3] is > 80%.

On to `Cc1ccc(-c2nc(SCc3csc(-c4ccc(Cl)cc4)n3)nc(N)c2C#N)cc1`, for which the inhibition in assay [3] was < 80%. `N#Cc1c(N)nc(SCc2csc(-c3ccccc3F)n2)nc1-c1ccc2c(c1)OCO2`: the inhibition in assay [3] is > 80%. Regarding `COc1ccc(-c2c(C#N)c(N)nc(SCc3csc(-c4ccc(Cl)c(Cl)c4)n3)c2C#N)cc1`, the K in assay [2] was 1.1 ×10⁶ /M/min; in assay [5], 0.019 min⁻¹. Moreover, the TIME in assay [4] was determined as 0.877 h. The Ratio in assay [1] was determined as 2.35.

`N#Cc1c(N)nc(SCc2csc(-c3ccc(F)cc3)n2)nc1-c1ccc2c(c1)OCO2`: the inhibition in assay [3] was > 80%.

For `COc1ccc(-c2nc(CSc3nc(N)c(C#N)c(-c4ccc5c(c4)OCO5)n3)cs2)cc1`, the inhibition in assay [3] was > 80%. Consider `COc1ccc(-c2c(C#N)c(N)nc(SCc3csc(-c4ccccc4Cl)n3)c2C#N)cc1`, for which the K in assay [2] turned out to be 9.4 ×10⁵ /M/min; in assay [5], 0.024 min⁻¹. The inhibition in assay [3] is > 80%. Besides, in assay [4], the TIME was found to be 0.695 h. Moreover, in assay [1], the Ratio was determined as 1.53. As to `Cc1ccc(-c2nc(CSc3nc(N)c(C#N)c(-c4ccc(O)cc4)c3C#N)cs2)cc1`, in assay [3], the inhibition was > 80%.

Consider `CC(=O)Nc1ccc(-c2nc(SCc3cccc(CCC(=O)N4CCN(C)CC4)n3)nc(N)c2C#N)cc1`, for which the inhibition in assay [3] is < 80%.

As for `CN(C)CCNc1nc(SCc2csc(-c3ccc(Cl)cc3)n2)nc(-c2ccc3c(c2)OCO3)c1C#N`, the inhibition in assay [3] was < 80%. Consider `N#Cc1c(N)nc(SCc2csc(-c3ccc4c(c3)OCO4)n2)nc1-c1ccc2c(c1)OCO2`, for which the inhibition in assay [3] was > 80%. On the same count and under the same terms, as for `Cc1ccc(-c2nc(CSc3nc(N)c(C#N)c(-c4ccc5c(c4)OCO5)n3)cs2)cc1`, the figure is > 80%; as for `CCC(CC)Nc1nc(SCc2csc(-c3ccc(Cl)cc3)n2)nc(-c2ccc3c(c2)OCO3)c1C#N`, < 80%; as for `CC(C)Nc1nc(SCc2csc(-c3ccc(Cl)cc3)n2)nc(-c2ccc3c(c2)OCO3)c1C#N`, < 80%.

For the molecule `N#Cc1c(N)nc(SCc2csc(-c3ccc(Cl)cc3)n2)nc1-c1ccc(OC(F)(F)F)cc1`, the inhibition in assay [3] is > 80%.

As to `N#Cc1c(N)nc(SCc2csc(-c3ccc(Cl)c(Cl)c3)n2)nc1-c1ccc2c(c1)OCO2`, the inhibition in assay [3] is > 80%. With `COc1ccc(-c2nc(SCc3csc(-c4ccc(Cl)cc4)n3)nc(N)c2C#N)cc1`, the inhibition in assay [3] is < 80%. Still for that read-out and setting: as for `N#Cc1c(N)nc(SCc2csc(-c3ccc(Cl)cc3)n2)nc1-c1ccc(O)cc1`, the figure is > 80%; as for `N#Cc1c(NCc2ccccc2)nc(SCc2csc(-c3ccc(Cl)cc3)n2)nc1-c1ccc2c(c1)OCO2`, < 80%. For the molecule `COc1ccc(-c2c(C#N)c(N)nc(SCc3csc(-c4ccc(I)cc4)n3)c2C#N)cc1`, the values for the K in assay [2] and in assay [5] were 1.6 ×10⁶ /M/min and 0.011 min⁻¹, respectively. Moreover, the inhibition in assay [3] was > 80%. Moreover, in assay [4], the TIME is 1.51 h. Further, in assay [1], the Ratio turned out to be 2.07. Turning to `N#Cc1c(N)nc(SCc2csc(-c3cccc(F)c3)n2)c(C#N)c1-c1ccc(O)cc1`, the inhibition in assay [3] was > 80%. Consider `CC(=O)Nc1ccc(-c2nc(SCc3cccc(CCC(=O)N4CCN(CCN5CCCC5)CC4)n3)nc(N)c2C#N)cc1`, for which, in assay [3], the inhibition is < 80%. Regarding `CCCCNc1nc(SCc2csc(-c3ccc(Cl)cc3)n2)nc(-c2ccc3c(c2)OCO3)c1C#N`, the inhibition in assay [3] is < 80%.

Turning to `N#Cc1c(N)nc(SCc2cscn2)nc1-c1ccc2c(c1)OCO2`, in assay [3], the inhibition is > 80%. As for `CC(C)(C)Nc1nc(SCc2csc(-c3ccc(Cl)cc3)n2)nc(-c2ccc3c(c2)OCO3)c1C#N`, the inhibition in assay [3] was < 80%. As for `CNc1nc(SCc2csc(-c3ccc(Cl)cc3)n2)cc(-c2ccc3c(c2)OCO3)c1C#N`, the inhibition in assay [3] is > 80%. Take `N#Cc1c(N)nc(SCc2csc(-c3ccc(Cl)cc3)n2)c(C#N)c1-c1ccc2c(c1)OCO2`: the K in assay [2] worked out at 2.4 ×10⁶ /M/min; in assay [5], 0.016 min⁻¹. Further, in assay [3], the inhibition was > 80%. The TIME in assay [4] was determined as 1.04 h. In addition, the Ratio in assay [1] came out at 2. Take `N#Cc1c(N)nc(SCc2csc(-c3ccc([N+](=O)[O-])cc3)n2)nc1-c1ccc2c(c1)OCO2`: the inhibition in assay [3] is > 80%. `COc1ccc(-c2c(C#N)c(N)nc(SCc3nc(-c4ccc(Cl)cc4)sc3Cl)c2C#N)cc1`: the results for the K in assay [2] and in assay [5] were 1.4 ×10⁶ /M/min and 0.028 min⁻¹, respectively. In addition, in assay [4], the TIME turned out to be 0.595 h. Besides, in assay [1], the Ratio came to 1.79. With `COc1ccc(-c2c(C#N)c(N)nc(SCc3csc(-c4ccc(C)cc4)n3)c2C#N)cc1`, the inhibition in assay [3] is > 80%. For the same molecule, the Ratio in assay [1] amounted to 1.25.

For `COc1ccc(-c2c(C#N)c(N)nc(SCc3csc(-c4ccc(Cl)cn4)n3)c2C#N)cc1`, the K in assay [2] worked out at 3.4 ×10⁶ /M/min; in assay [5], 0.035 min⁻¹. In assay [3], the inhibition was > 80%. In assay [4], the TIME is 0.477 h. Besides, the Ratio in assay [1] was found to be 1.64. For `COc1ccc(-c2c(C#N)c(N)nc(SCc3csc(-c4ccc(Br)cc4)n3)c2C#N)cc1` the same measures were 2.4 ×10⁶ /M/min, 0.02 min⁻¹, > 80%, 0.833 h and 1.55.

One may read the inhibition as how much of the control response was suppressed. The low end stands for a weak effect, the high end for a strong effect.
